Experimental data as given in ChEMBL document CHEMBL1136987, “Synthesis and evaluation of sphingosine analogues as inhibitors of sphingosine kinases” (J Med Chem, 2009).
Active and inactive are the calls of the source. The rule behind the calls is not given here.

Experiments:
[1] = biological target: T1, Sphingosine kinase 2 (Homo sapiens) (UniProt Q9NRA0); assay: Effect on human cloned SPHK2 activity expressed in CHO cells at 10 uM relative to basal level; assay type: cell-based
T1 sequence (whole entry): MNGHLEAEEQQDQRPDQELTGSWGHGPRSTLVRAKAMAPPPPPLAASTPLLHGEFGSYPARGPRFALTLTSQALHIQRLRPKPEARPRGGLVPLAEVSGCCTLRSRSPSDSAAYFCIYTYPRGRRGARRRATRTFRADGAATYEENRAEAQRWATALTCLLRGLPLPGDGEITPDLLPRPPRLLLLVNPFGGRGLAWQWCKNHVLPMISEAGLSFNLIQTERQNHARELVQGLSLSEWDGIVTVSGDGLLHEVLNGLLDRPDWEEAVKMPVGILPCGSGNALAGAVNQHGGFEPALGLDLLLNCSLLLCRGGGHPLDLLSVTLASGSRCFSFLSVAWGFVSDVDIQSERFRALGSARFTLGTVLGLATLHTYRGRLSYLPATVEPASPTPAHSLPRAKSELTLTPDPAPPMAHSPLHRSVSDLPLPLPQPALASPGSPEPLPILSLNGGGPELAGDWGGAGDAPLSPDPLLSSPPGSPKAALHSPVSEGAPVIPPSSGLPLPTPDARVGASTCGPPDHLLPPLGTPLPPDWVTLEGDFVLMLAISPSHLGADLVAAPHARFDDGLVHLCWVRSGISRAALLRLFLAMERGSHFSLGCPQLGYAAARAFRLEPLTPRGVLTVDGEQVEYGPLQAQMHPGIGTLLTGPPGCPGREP
Summary of the method: (§1)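 Enzyme source: lysates (40 µg protein) of CHO cells transiently transfected (Lipofectamine 2000) with human SPHK1 (EGFP fusion) or SPHK2 plasmid. Compound at 10 µM in sphingosine kinase buffer with sphingosine-BSA complex (1 mM stock) and cold plus γ-[32P]ATP; 30 min at 37 °C. Lipids extracted with acidified chloroform/methanol, run on TLC, phosphorimaged; triplicate lanes per tube.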

[2] = biological target: T2, Sphingosine kinase 1 (Homo sapiens, UniProt Q9NYA1); assay: Effect on EGFP-fused human SPHK1 activity expressed in CHO cells at 10 uM relative to basal level; assay type: cell-based; summary of the method: as §1
[3] = biological target: T1, Sphingosine kinase 2 (Homo sapiens); assay: Inhibition of human cloned SPHK2 expressed in CHO cells at 10 uM; assay type: cell-based; summary of the method: as §1
[4] = biological target: T2, Sphingosine kinase 1; assay: Inhibition of EGFP-fused human SPHK1 expressed in CHO cells at 10 uM; assay type: cell-based; summary of the method: as §1
[5] = biological target: T2, Sphingosine kinase 1; assay: Inhibition of human SPHK1 expressed in human U937 cells assessed as inhibition of endogenous sphingosine-1-phosphate levels at 5 uM after 2 hrs by ELISA; assay type: cell-based; details: U-937
Summary of the method: (§2)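 U937 cells transfected with huSPHK1 or huSPHK2 plasmid, then incubated with or without inhibitor at 5 µM for 2 h. Endogenous S1P was measured by competitive ELISA (sensitivity 30 nM).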

[6] = biological target: T2, Sphingosine kinase 1; assay: Inhibition of EGFP-fused human SPHK1 expressed in CHO cells using D-erythro-sphingosine as substrate by Michaelis-Menten plot
Summary of the method: (§3)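 Kinetics of huSPHK1 or huSPHK2 from transfected CHO lysates, with D-erythro-sphingosine as substrate, in the 32P-ATP TLC assay (30 min, 37 °C). Michaelis-Menten behaviour was used to derive Km for sphingosine and Ki for the inhibitors.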

[7] = system: U-937; assay: Inhibition of TNF-alpha-induced sphingosine-1-phosphate levels in human U937 cells at 5 uM after 2 hrs by ELISA; assay type: functional, cell-based
Summary of the method: (§4)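 Human monocytic U937 cells, stimulated or not with TNFα, were incubated with or without inhibitor at 5 µM for 2 h. Cellular S1P was quantified by competitive S1P ELISA (sensitivity 30 nM).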

[8] = biological target: Protein kinase C alpha type (Homo sapiens) (UniProt P17252); assay: Inhibition of human PKCalpha at 100 uM by gel electrophoresis
Summary of the method: (§5)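 PepTag nonradioactive assay: purified human PKCα with C1 peptide, PKC activator and reaction buffer. Inhibitor at 10, 25, 50, 75 or 100 µM, preincubated 2 min, then 30 min at 30 °C with enzyme. Stopped at 95 °C for 10 min.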

[9] = biological target: T2, Sphingosine kinase 1; assay: Inhibition of EGFP-fused human SPHK1 expressed in CHO cells; assay type: cell-based
Summary of the method: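 SPHK1 from transfected CHO cell lysates (40 µg per tube), sphingosine-BSA and γ-[32P]ATP, 30 min at 37 °C. Compounds tested at 0, 10, 25, 50 and 100 µM. Radiolabelled S1P measured by TLC and phosphorimaging. IC50 obtained from triplicate experiments and reported as mean ± SD.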

[10] = system: U-937; assay: Antiproliferative activity against human U937 cells at 10 uM after 24 to 72 hrs by MTT assay; assay type: functional
Summary of the method: (§6)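 U937 or HL60 cells in RPMI 1640 with 10% FBS and 1% L-glutamine; 50 000 cells/well at 1 × 10^6 cells/mL. Compound at 10 µM, DMSO 0.5% of volume as vehicle control. Incubated 24, 48, 72 h at 37 °C, 5% CO2. MTT (4 mg/mL in RPMI) added for 2 h in dark, crystals dissolved in DMSO/glycine buffer, A570 read.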

[11] = system: HL-60; assay: Antiproliferative activity against human HL60 cells at 10 uM after 24 to 72 hrs by MTT assay; assay type: functional; summary of the method: as §6
[12] = biological target: T1, Sphingosine kinase 2 (Homo sapiens); assay: Inhibition of human SPHK2 expressed in human U937 cells assessed as inhibition of endogenous sphingosine-1-phosphate levels at 5 uM after 2 hrs by ELISA; assay type: cell-based; details: U-937; summary of the method: as §2
[13] = system: U-937; assay: Inhibition of basal sphingosine-1-phosphate levels in human U937 cells at 5 uM after 2 hrs by ELISA; assay type: functional, cell-based; summary of the method: as §4
[14] = biological target: T3, Sphingosine kinase 2 (Homo sapiens, UniProt Q9NRA0); assay: Inhibition of human cloned SPHK2 expressed in CHO cells using D-erythro-sphingosine as substrate by Michaelis-Menten plot; summary of the method: as §3
T3 sequence (Q9NRA0 whole entry): T1 sequence (whole entry)

[15] = biological target: Protein kinase C alpha type (Homo sapiens) (UniProt P17252); assay: Inhibition of human PKCalpha at 50 uM by gel electrophoresis; summary of the method: as §5

T2 sequence (Q9NYA1 whole entry, the tested form may be a part): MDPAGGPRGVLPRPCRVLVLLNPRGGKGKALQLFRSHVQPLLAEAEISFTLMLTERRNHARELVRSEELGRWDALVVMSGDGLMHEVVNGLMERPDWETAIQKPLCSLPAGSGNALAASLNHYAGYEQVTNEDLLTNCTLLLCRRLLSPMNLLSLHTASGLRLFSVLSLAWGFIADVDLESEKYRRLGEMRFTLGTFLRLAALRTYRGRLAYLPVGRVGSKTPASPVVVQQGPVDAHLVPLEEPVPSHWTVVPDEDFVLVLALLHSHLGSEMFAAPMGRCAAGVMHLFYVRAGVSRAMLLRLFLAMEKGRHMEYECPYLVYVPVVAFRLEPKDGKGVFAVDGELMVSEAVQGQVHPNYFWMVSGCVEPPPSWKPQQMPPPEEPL

| SMILES | Activity [1] [%] | Activity [2] [%] | inhibition [3] | inhibition [4] | Activity [5] | Ki [6] [µM] | Activity [8] | IC50 [9] [µM] | Activity [12] | Ki [14] [µM] | Activity [15] | Activity [7] | Activity [10] | Activity [11] [%] | Activity [13] |
| --- | --- | --- | --- | --- | --- | --- | --- | --- | --- | --- | --- | --- | --- | --- | --- |
| CCCCCCC(=O)[C@@H]1COC(C)(C)N1C(=O)OC(C)(C)C | 126 | 95.3 | inactive | 4.71% |  |  |  |  |  |  |  |  |  |  |  |
| CCCCCCCCCCCCCC#CC(=O)[C@@H]1COC(C)(C)N1C(=O)OC(C)(C)C | 117 | 45.3 | inactive | 54.7% | Active | 3 | Active | 3.3 |  |  |  | Active | 10% | 10 |  |
| CCCCC#CC(=O)[C@H](CO)NC(=O)OC(C)(C)C | 117 | 106 | inactive | inactive |  |  |  |  |  |  |  |  |  |  |  |
| CCCCCCCCCCCCC/C=C/[C@@H](O)[C@H](CO)N(C)C [DIMETHYLSPINGOSINE] | 67 |  | 33% |  |  |  |  |  | Active | 12.5 | Active | Active |  |  | Active |
| CCCCCCCCCCCCCC#C[C@@H](O)[C@@H]1COC(C)(C)N1C(=O)OC(C)(C)C | 123 | 112 | inactive | inactive |  |  |  |  |  |  |  |  |  |  |  |
| CCCCCCCCCCCCCC#CC(=O)[C@H](CO)NC(=O)OC(C)(C)C | 45.9 | 43.1 | 54.1% | 56.9% | Active | 1 |  | 1.2 | Active |  |  | inactive | Active |  | Active |
| CCCCC#CC(=O)[C@@H]1COC(C)(C)N1C(=O)OC(C)(C)C | 115 | 90.9 | inactive | 9.08% |  |  |  |  |  |  |  |  |  |  |  |
| CCCCCCCCC#CC(=O)[C@@H]1COC(C)(C)N1C(=O)OC(C)(C)C | 62.8 | 84.8 | 37.2% | 15.2% |  |  |  |  |  |  |  |  |  |  |  |

More lines, main results first:

| Activity [1] [%] | Activity [2] [%] | inhibition [3] | inhibition [4] | Activity [5] | Ki [6] [µM] | Activity [8] | IC50 [9] [µM] | Activity [12] | Ki [14] [µM] | Activity [15] | SMILES | Activity [7] | Activity [10] | Activity [11] [%] | Activity [13] |
| --- | --- | --- | --- | --- | --- | --- | --- | --- | --- | --- | --- | --- | --- | --- | --- |
| 152 | 75.6 | inactive | 24.4% |  |  |  |  |  |  |  | CCCCCCCCCCCCCC#C[C@@H](O)[C@@H](N)CO |  |  |  |  |
| 111 | 117 | inactive | inactive |  |  |  |  |  |  |  | CCCCC#C[C@H](O)[C@H](CO)NC(=O)OC(C)(C)C |  |  |  |  |
| 116 | 86.3 | inactive | 13.7% |  |  |  |  |  |  |  | CCCCCCCCC#C[C@@H](O)[C@@H](N)CO |  |  |  |  |
| 89.9 | 95.8 | inactive | 4.2% |  |  |  |  |  |  |  | CCCCCCCCC#CC(=O)[C@H](CO)NC(=O)OC(C)(C)C |  |  |  |  |
| 109 | 132 | inactive | inactive |  |  |  |  |  |  |  | CCCCC#C[C@@H](O)[C@@H](N)CO |  |  |  |  |
